Assay outcomes deposited in PubChem BioAssay by several laboratories.
A selection: hits, their analogues and other compounds. The true share with any hit is near 1.9%.
HIF act = HIF pathway transcriptional activators, primary screen, cell-based, U2OS HRE-luciferase, luminescence | AID 1910, 2009 | U2OS HRE-luciferase reporter; normalized: DMSO 0%, desferrioxamine 100% | activation, % at 7.5 µM (by protocol) | actives 0.32% (n = 300,000);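 active = mean activation of at least 10% of the iron chelator positive control signal, with at least half of replicates also reaching 10%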
Rad51 HR inh = human RAD51 strand exchange inhibitors, primary screen, biochemical, fluorescence; hRad51 DNA strand exchange, fluorescence dequenching; inhibition, % at 10 µM; actives 0.085% (n = 200,000);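 active = inhibition above 40% at the single screening dose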;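 note: 0% = DMSO control wells and 100% = blanks with heterologous ssDNA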
Target sequence (Q06609 whole entry, looked up): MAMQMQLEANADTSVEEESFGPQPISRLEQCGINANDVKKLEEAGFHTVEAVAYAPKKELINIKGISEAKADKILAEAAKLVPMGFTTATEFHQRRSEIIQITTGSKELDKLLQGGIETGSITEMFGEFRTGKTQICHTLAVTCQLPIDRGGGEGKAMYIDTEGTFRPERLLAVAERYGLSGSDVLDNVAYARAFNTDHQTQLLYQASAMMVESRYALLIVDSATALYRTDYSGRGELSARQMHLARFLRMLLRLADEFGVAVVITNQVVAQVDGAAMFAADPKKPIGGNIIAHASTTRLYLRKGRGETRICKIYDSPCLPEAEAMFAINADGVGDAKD
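Material: hRad51 filaments on single-stranded DNA; Reagent: Donor/quencher-labelled 47-bp dsDNA substrate; Compound: 10 µM final, single point; Schedule: 37 °C 15-min filament assembly, 30-min compound preincubation, 15-min exchange; Technique: FRET fluorescence, excitation 485 nm, emission 520 nm; Benchmarks: control wells and blank wells on each plate.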
FXN GAA850 act = FXN promoter activators, primary screen, cell-based, luciferase luminescence, HEK293 lucGAA850. HEK293 lucGAA850 FXN promoter luciferase reporter, 24 h; percent of 10 µM SAHA response. activation, % at 6 µM. actives 0.56% (n = 360,000);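 active = activation above the average of all compounds screened plus 3 SD, cutoff fixed separately per campaign, cut at about 7.5% in these data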;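 note: 0% = DMSO wells and 100% = 10 µM SAHA wells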
ABHD5-PLIN5 inh = ABHD5-PLIN5 interaction inhibitors, primary screen, cell lysate, split luciferase complementation, luminescence | Perilipin-5 (Homo sapiens) + 1-acylglycerol-3-phosphate O-acyltransferase ABHD5 (Homo … | inhibition, % at 4 µM | AID 602281, 2012 | Split G. princeps luciferase complementation, 4 h | actives 0.78% (n = 360,000);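 active = inhibition above the mean inhibition across every tested compound plus 3 SD, cut at about 22% in these data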;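 note: 0% = DMSO only wells and the 100% control is not disclosed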
TAG inh = inhibitors of triacylglycerol accumulation, primary screen, cell-based, uHTS, fluorescence, H9c2; actives 0.66% (n = 230,000); AID 651582, 2012; H9c2 cells, Nile Red lipid (TAG) fluorescence; cells loaded with 200 µM oleic acid; inhibition, % at 12.5 µM;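 active = pattern-corrected inhibition of lipid staining of at least 50% with the nuclear-stain viability signal not falling by more than 50%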;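 note: 0% = DMSO wells and 100% = triacsin C control wells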
Hsp70 act = Hsp70 transcriptional activators, primary screen, cell-based, HeLa, Hsp70 promoter luciferase, luminescence, 10 µM; HeLa Hsp70 promoter luciferase reporter; scaled: vehicle 0, proteasome-inhibitor control 100%; actives 0.04% (n = 200,000); activation, % at 10 µM;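 active = activation above the mean across all tested compounds plus 3 SD, cutoff set per campaign, cut at about 5.5% in these data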;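 note: 100% = MG132 at 30 µM as the positive control and 0% = DMSO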
H9c2 TAG conf = triacylglycerol accumulation inhibitors, retest, confirmation, cell-based, single concentration, Nile Red fluorescence, H9c2; H9c2 lipid accumulation; cells loaded with 200 µM oleic acid; inhibition, % at 12.5 µM; actives 71% (n = 990); shares compounds with TAG inh;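 active = mean inhibition across replicates of 40% or more; inactive = mean inhibition below 40%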;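 note: plate controls were DMSO only wells for no effect and Triacsin C treated wells for full effect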
Active calls of the source: *.

What do the screens show for `O=C(Nc1cccc(C(=O)O)c1)/C(=C\c1ccc2c(c1)OCO2)NC(=O)c1ccccc1Cl`?
HIF act: 0; FXN GAA850 act: 0; ABHD5-PLIN5 inh: 3; TAG inh: -12

Results for Cc1c(NC(=S)NC(=O)c2ccccc2)c(=O)n(-c2ccccc2)n1C ?
HIF act: 0; FXN GAA850 act: 2; ABHD5-PLIN5 inh: 1; TAG inh: -35

Results for Cc1cc(C)n2cc(CSc3nc4cc(Cl)ccc4o3)nc2n1 ?
HIF act: 0; Rad51 HR inh: -3; FXN GAA850 act: 0; ABHD5-PLIN5 inh: 1; Hsp70 act: 0

Results for Cc1ccc(-c2csc(/C=C3\SC(C)C(=O)N3CC(=O)Nc3ccccc3F)n2)cc1 (stereo unspecified) ?
HIF act: -1; Rad51 HR inh: 1; FXN GAA850 act: 0; ABHD5-PLIN5 inh: -1; TAG inh: -7

Results for NC(Cc1ccc(Cl)cc1)c1csc(NC(=O)NCCc2ccccc2)n1 (stereo unspecified) ?
FXN GAA850 act: 1; ABHD5-PLIN5 inh: 5; TAG inh: 74*; H9c2 TAG conf: 42*

What do the screens show for `COC(=O)c1cc(NC(=O)c2c(Cl)nc3sccn23)cc(C(=O)OC)c1`?
HIF act: 0; Rad51 HR inh: -3; FXN GAA850 act: 3; ABHD5-PLIN5 inh: 3; TAG inh: 70*; Hsp70 act: 0; H9c2 TAG conf: 87*

What do the screens show for `Cc1cc(=O)oc2cc(NC(=O)c3cccc(Br)c3)ccc12`?
HIF act: -1; FXN GAA850 act: 1; ABHD5-PLIN5 inh: -5; TAG inh: 69*; H9c2 TAG conf: 52*

What do the screens show for `COc1cccc(Nc2nc(C(N)Cc3ccc(C(F)(F)F)cc3)cs2)n1` (stereo unspecified)?
FXN GAA850 act: -1; ABHD5-PLIN5 inh: -21; TAG inh: 72*; H9c2 TAG conf: 37

How did CCCCN1C(=N)N([C@@H](C)CN2CCC[C@H]2CN2C(N)=NC[C@@H]2Cc2ccccc2)C[C@H]1[C@H](C)CC do in these assays?
FXN GAA850 act: 2; ABHD5-PLIN5 inh: 5; TAG inh: -24

How did CCOC(=O)c1cnc2ccc(OCC)cc2c1N1CCN(c2ccccc2)CC1 do in these assays?
HIF act: 0; Rad51 HR inh: 0; FXN GAA850 act: 0; ABHD5-PLIN5 inh: -7; TAG inh: 53*; Hsp70 act: 0; H9c2 TAG conf: 39

What do the screens show for `O=C(Cn1cc(C(=O)C2CC2)c2ccccc21)NCc1ccc2c(c1)OCO2`?
HIF act: -1; Rad51 HR inh: 3; FXN GAA850 act: -1; ABHD5-PLIN5 inh: 3; TAG inh: 51*; Hsp70 act: 0; H9c2 TAG conf: 26

What do the screens show for `Cc1cccc(C)c1NC(=O)C(c1ccc(C(F)(F)F)cc1)n1c(=O)c(-c2ccccc2)nc2ccccc21` (stereo unspecified)?
ABHD5-PLIN5 inh: -15

Results for COC(=O)N[C@@H]1C[C@H]2[C@@H]3CC[C@H]4C[C@@H](OC)CC[C@]4(C)[C@H]3CC[C@@]12C ?
FXN GAA850 act: -1; ABHD5-PLIN5 inh: 0; TAG inh: -2

Results for C#CCN(C[C@@H]1[C@@H](OC(=O)NCc2ccco2)[C@@H](OC(=O)NCc2ccco2)CN(C(=O)OC(C)C)N1C(=O)OC(C)C)S(=O)(=O)c1ccc(C)cc1 ?
FXN GAA850 act: -6; ABHD5-PLIN5 inh: 9; TAG inh: 55*; H9c2 TAG conf: 62*

Results for COc1ccc(NC(=O)C2(C)Cc3c(-c4cccc(NC(C)=O)c4)ccnc3O2)cn1 (stereo unspecified) ?
FXN GAA850 act: -2; ABHD5-PLIN5 inh: 4; TAG inh: 58*; H9c2 TAG conf: 52*

Results for CN1CCN(c2ccc(Cl)cc2NC(=O)c2nn(-c3ccccc3)c(=O)c3ccccc23)CC1 ?
HIF act: 0; Rad51 HR inh: 9; FXN GAA850 act: -1; ABHD5-PLIN5 inh: 2; TAG inh: 52*; Hsp70 act: 0; H9c2 TAG conf: 27

What do the screens show for `COc1ccc(CNC(=O)OCCN2CCN(S(=O)(=O)c3ccc(C)cc3)CCC2=O)cc1`?
HIF act: 0; Rad51 HR inh: -3; FXN GAA850 act: 2; ABHD5-PLIN5 inh: -14; TAG inh: 72*; Hsp70 act: 0; H9c2 TAG conf: 1

How did CN(Cc1ccc(F)cc1)C(=O)c1ccc(NC(=O)CC2SC(N3CCCC3)=NC2=O)cc1 (stereo unspecified) do in these assays?
HIF act: -14; FXN GAA850 act: 2; ABHD5-PLIN5 inh: 2; TAG inh: -13

What do the screens show for `O=C(Nc1ccc([N+](=O)[O-])cc1)c1cc(Cl)sc1Cl`?
HIF act: 1; FXN GAA850 act: 1; ABHD5-PLIN5 inh: -5

How did Cc1ccc(NC(=O)CSc2nnnn2-c2ccc3c(c2)OCO3)cc1C do in these assays?
HIF act: 0; Rad51 HR inh: -4; FXN GAA850 act: 0; ABHD5-PLIN5 inh: 0; TAG inh: 57*; Hsp70 act: 0; H9c2 TAG conf: -15

Results for C[C@@H]1CN([C@H](C)CO)S(=O)(=O)c2ccc(C#Cc3cccc(F)c3)cc2O[C@@H]1CN(C)C(=O)CN1CCOCC1 ?
FXN GAA850 act: -1; ABHD5-PLIN5 inh: 9; TAG inh: 19

Results for CCCc1nc2oc3c(NCCN(C)C)ncnc3c2c2c1CCCC2 ?
HIF act: 0; Rad51 HR inh: -7; FXN GAA850 act: 5; ABHD5-PLIN5 inh: 5; TAG inh: 58*; Hsp70 act: 1; H9c2 TAG conf: 24

What do the screens show for `CCOC(=O)C(NC(=O)c1cccc(Cl)c1)(Nc1sc2c(c1C(N)=O)CCC2)C(F)(F)F` (stereo unspecified)?
HIF act: 0; Rad51 HR inh: -5; FXN GAA850 act: 0; ABHD5-PLIN5 inh: -3; TAG inh: -1; Hsp70 act: 0

Results for CCCCCC(=O)Nc1nc(C)c(-c2csc(Nc3cc(OC)ccc3OC)n2)s1 ?
HIF act: 0; Rad51 HR inh: 1; FXN GAA850 act: -2; ABHD5-PLIN5 inh: -16; TAG inh: 59*; Hsp70 act: 0; H9c2 TAG conf: 75*

Results for Cc1ccc(Cc2c(-c3ccc(Br)cc3)nc3ccc(Br)cn23)cc1 ?
FXN GAA850 act: -1; ABHD5-PLIN5 inh: -12; TAG inh: 4

Results for O=C(Cc1coc2ccc3ccccc3c12)Nc1nccs1 ?
HIF act: 1; Rad51 HR inh: -3; FXN GAA850 act: 3; ABHD5-PLIN5 inh: -3; TAG inh: 52*; Hsp70 act: 0; H9c2 TAG conf: 43*
